In the library only some 0.9% were active in any assay of this set; here they are far more common.
DDE Tn7 FP inh: inhibitors of Tn7 peptide binding to fibrin DD(E), primary screen, biochemical, fluorescence polarization, human fibrin, Tn7 probe | Fibrinogen beta chain (Homo sapiens), P02675 | FP displacement of FITC-Tn7 peptide from fibrin DD(E); 0% = median of compound wells per plate | inhibition, % at 8.3 µM | actives 0.13% (n = 370,000) | AID 720508, 2013;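 active = inhibition above the mean of compounds falling within the control limits plus 3 SD of them, cut at about 14% in these data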;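 also: 0% = plate median of compound wells and 100% = 10 µM Aha-Tn7 peptide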
Target sequence (P02675 whole entry, looked up): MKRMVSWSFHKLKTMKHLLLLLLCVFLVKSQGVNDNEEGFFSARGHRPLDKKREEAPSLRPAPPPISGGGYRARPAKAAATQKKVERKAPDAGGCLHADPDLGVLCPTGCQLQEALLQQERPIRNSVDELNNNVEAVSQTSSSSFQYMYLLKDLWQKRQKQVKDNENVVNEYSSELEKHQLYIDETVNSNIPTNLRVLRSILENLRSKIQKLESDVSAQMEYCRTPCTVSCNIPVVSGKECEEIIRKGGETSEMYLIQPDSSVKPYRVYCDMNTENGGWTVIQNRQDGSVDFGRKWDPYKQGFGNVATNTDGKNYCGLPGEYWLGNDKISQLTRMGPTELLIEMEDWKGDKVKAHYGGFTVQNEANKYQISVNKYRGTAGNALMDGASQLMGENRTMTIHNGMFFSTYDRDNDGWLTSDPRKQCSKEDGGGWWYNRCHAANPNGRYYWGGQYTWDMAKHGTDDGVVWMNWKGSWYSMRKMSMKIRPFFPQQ
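Test system: human clot-derived fibrin DD(E) complex / Quantity: 2 µM final DD(E) protein / Incubation: 10 min plus 3 h, room temperature / Measured by: fluorescence polarization / Benchmarks: high control of 10 µM Aha-Tn7 peptide / Replicates: singlicate testing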
SKN-1 block: suppressors of acrylamide-induced Pgst-4::GFP reporter in worms, primary screen, SKN-1 inhibitor project, whole organism, uHTS, GFP/RFP fluorescence ratio, strain VP596; C. elegans VP596 Pgst-4::GFP/RFP ratio, 24 h; inhibition, % at 21.8 µM; actives 0.49% (n = 360,000);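 active = interference check ratio from 0.5 to 1.5 plus GFP to RFP signal ratio inhibition reaching or exceeding a fixed threshold, cut at about 30% in these data, passing the limit was not always enough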
DAGLB inhibitor: DAGLB lipase inhibitors, primary screen, biochemical, fluorescence, HTS; AID 504411, 2011; actives 0.059% (n = 340,000); HEK293T DAGLB membrane lysate, EnzChek fluorogenic substrate; inhibition, % at 5.17 µM; in the data active = inhibition above about 34%;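 also: 0% = enzyme with vehicle and 100% = wells lacking enzyme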
PolyA inh: polyadenylation inhibitors in yeast reporter cells, primary screen, luminescence, S. cerevisiae. activity score, % at 12 µM. AID 1875, 2009. S. cerevisiae SKY197-pL101 polyadenylation reporter, beta-gal luminescence; efflux-impaired pdr1/pdr3 knockout yeast; score 100 = 6 SD above DMSO. actives 0.02% (n = 300,000);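 active = lowest replicate activity score at least 50, where 100 means six control SD above control mean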;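 also: yeast exposed to compound for 9 h at 30 °C; higher score means more reporter readthrough which indicates perturbed polyadenylation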
MT1-MMP act inh: blockers of MT1-MMP proenzyme processing, primary screen, HT1080 RFP-PRO-GFP cells, GFP/RFP fluorescence; GFP/RFP ratio fluorescence, overnight; percent of plate control window, DMSO zero; Matrix metalloproteinase-14 (Homo sapiens), P50281; AID 651647, 2012; GFP/RFP ratio change, % at 20 µM; actives 0.061% (n = 360,000);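 active = GFP/RFP ratio change of at least 30% with cell ATP level not reduced by more than half and red fluorescence within 50% of control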
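Material: RFP-PRO-GFP reporter HT1080 cells. Dosing: single-point 20 µM compound, 1% DMSO. Controls: DMSO and RFP-L50D-GFP cell wells. Timing: cells overnight before dosing, compound overnight, 37 °C, 5% CO2. Measure: GFP/RFP fluorescence ratio.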
Tn6 DDE FP: inhibitors of Tn6 peptide binding to fibrin DD(E), primary screen, biochemical, fluorescence polarization, human fibrin, Tn6 probe | Fibrinogen beta chain (Homo sapiens), P02675 | Fibrin DD(E) TRITC-Tn6 fluorescence polarization displacement | inhibition, % at 8.3 µM | actives 0.21% (n = 370,000);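 active = inhibition above a per-campaign cutoff: mean of compounds within control limits plus 3 SD, cut at about 15% in these data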;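 also: 0% = median of all compound wells on the plate and 100% = blocking peptide control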
DDE Tn7 confirm: inhibitors of Tn7 peptide binding to fibrin DD(E), confirmation, biochemical, fluorescence polarization, human fibrin, Tn7 probe | inhibition, % at 8.3 µM | actives 5% (n = 460) | FP displacement of TRITC-Tn7 peptide from DD(E); 0% set at plate's compound-well median | shares compounds with DDE Tn7 FP inh;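 active = inhibition above the campaign cutoff, the mean of compounds within control limits plus 3 SD, cut at about 14% in these data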;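 also: 100% = median FP of high control wells holding Aha-Tn7 inhibitor peptide; displacers lower polarization since freed probe rises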
Tn7 DDE ctr: counter-screen for inhibitors of Tn7 peptide binding to fibrin DD(E); shares compounds with DDE Tn7 FP inh; TRITC-Tn7 probe displacement, fluorescence polarization; inhibition, % at 8.3 µM; actives 3% (n = 460);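 active = inhibition above the cutoff, the mean of compounds lying between the control bounds plus 3 SD of those compounds, cut at about 17% in these data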;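 also: 0% = median of compound sample wells and 100% = excess unlabeled Aha-Tn7 peptide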
The depositor's hits bear a star; / = no result shown.

SMILES	DDE Tn7 FP inh	SKN-1 block	DAGLB inhibitor	PolyA inh	MT1-MMP act inh	Tn6 DDE FP	DDE Tn7 confirm	Tn7 DDE ctr
CNCCC1Sc2ccccc2Oc2ccccc21 (centres undefined)	14.0*	-2.2	-2.0	0.0	-28.3	8.5	-0.5	-1.7
Cc1nn2c(-c3ccccc3)ccnc2c1-c1ccccc1	4.1	11.1	-13.9	-38.6	-2.9	0.3	/	/
O=c1[nH]cnc2c1c(-c1ccccc1)cn2-c1ccccc1	17.2*	3.0	3.1	-2.0	5.5	7.2	2.2	-7.5
COc1cc(C)c(Cl)c(C)c1S(=O)(=O)NCc1ccc2c(c1)OCO2	16.1*	-3.9	-3.5	6.1	4.0	3.4	-1.5	-6.0
Cc1ccc(C)c(NC(=O)C2CCCN2S(=O)(=O)c2cccnc2)c1 (centres undefined)	-3.7	/	/	/	/	0.0	/	/
COc1ccc(/C=C2\CCc3c2nc2ccccc2c3C(=O)O)cc1OC	23.3*	-1.8	-4.1	22.7	-19.2	-9.5	-6.0	-13.4
CC(=O)NC(Cc1ccccc1)C(=O)NC1CCN(C(=O)NCc2ccccc2)CC1 (centres undefined)	4.6	-5.8	-0.3	5.4	-1.5	3.1	/	/
NC(=O)C(CCc1nc2ccccc2[nH]1)NS(=O)(=O)c1ccccc1 (centres undefined)	14.9*	2.2	-2.5	/	-3.5	4.7	6.2	-0.2
CN(CC(=O)Nc1ccccc1Cl)C(=O)COC(=O)c1ccc(=O)n(Cc2ccccc2)n1	2.8	2.6	1.8	1.7	-2.2	3.0	/	/
O=C(C1CCCN1S(=O)(=O)c1ccc(Cl)s1)N1CCN(c2ccccc2)CC1 (centres undefined)	-0.8	/	/	/	/	2.6	/	/
COc1ccc(OC)c(S(=O)(=O)Nc2ccc(CC(=O)O)cc2)c1	17.2*	-3.2	-2.3	-5.6	-6.1	-1.0	2.7	4.2
COc1ccc(S(=O)(=O)Nc2cc3c4c(oc3c3ccccc23)CCCC4=O)cc1	-1.1	8.6	-2.1	5.3	-1.1	-3.1	/	/
COC(=O)[C@H]1C[C@@]2(N3CCCC3)c3ccccc3N(C(=O)OC(C)(C)C)[C@H]2N1C(=O)OC(C)(C)C	3.0	/	/	/	/	8.6	/	/
CCc1ccc(CNC(=O)c2cc3c(C)nc4ccccc4c3o2)cc1	13.8*	-1.0	-4.4	1.3	4.9	-1.2	-3.2	-11.0
COc1ccccc1-c1cc(N)n(S(=O)(=O)c2ccc(F)c(C)c2)n1	14.4*	3.7	-3.5	9.8	4.1	6.2	-2.1	-7.5
O=C(O)c1cc(=O)c2ccccc2[nH]1	14.1*	5.8	-1.9	/	-0.5	2.0	-6.0	-8.4
C=CCN1[C@@H](CC(C)C)COc2cccc(N3CCCC3)c2S1(=O)=O	-3.3	/	/	/	/	0.2	/	/
Cc1cc2ccccc2n1CCNC(=O)C(C)(C)C	-4.2	43.9	3.9	-0.5	26.3	2.8	/	/
O=C(CSc1nnc(-c2ccccc2)n1-c1ccccc1)NN=Cc1ccc(-c2ccccc2)cc1	0.3	/	/	/	/	-3.6	/	/
CCCCN1C(=O)N2Cc3cc(OC)ccc3C2CS1(=O)=O (centres undefined)	-0.8	/	/	/	/	6.7	/	/
COc1ccc(OC)c(NC(=O)c2ccc(CN3CCOCC3)cc2)c1	-5.9	-8.2	-2.1	-4.0	5.4	0.5	/	/
O=C1CN(C(=O)c2ccc3nc(Cc4cccc(Cl)c4)oc3c2)CCN1	13.8*	7.7	2.2	19.3	3.7	8.5	8.8	2.5
CC(OC(=O)c1ccco1)C(=O)Nc1ccc(Cl)cn1 (centres undefined)	14.6*	-4.7	0.5	6.9	0.6	1.5	-2.9	-6.8
CN(C)/C=N/c1cc(=O)[nH]c(=O)n1CC1CC1	0.1	-0.8	-1.1	19.3	0.9	4.0	/	/
CCCCCCCCN1C(=O)[C@@H](CC(=O)NCC2CCCCC2)C[C@@]2(C(=O)OC)C1=C[C@H](C(C)C)O[C@@H]2C1CC1	-2.4	/	/	/	/	-0.6	/	/
SMILES	DDE Tn7 FP inh	SKN-1 block	DAGLB inhibitor	PolyA inh	MT1-MMP act inh	Tn6 DDE FP	DDE Tn7 confirm	Tn7 DDE ctr
CN1CCN(C(=O)OCCOCCOC(=O)N2CCN(C)CC2)CC1	13.9*	15.8	-1.2	/	-0.5	9.2	0.3	1.0
Cc1cc2nc3c(=O)n(CCc4ccccc4)c(=O)[nH]c3nc2cc1N	22.8*	-59.6	-124.4	7.6	-120.4	-4.6	6.8	4.8
O=C(c1cccs1)N1CCC(Cc2ccccc2)CC1	14.1*	-19.0	-7.5	5.7	-0.6	-9.6	-6.0	-8.1
COc1ccc(CC(=O)NCc2n[nH]c(=S)n2-c2ccccc2OC)cc1	14.7*	3.5	-0.3	-26.4	0.6	2.3	-4.0	-15.8
COc1ccc(S[C@]2(C(=O)N3CCN(c4ncccn4)CC3)CC(=O)N(c3ccc4ccccc4c3)[C@@H]2c2ccc(OC)cc2)cc1	-6.4	/	/	/	/	-4.3	/	/
CCCCCCCCCCCCCCCC[n+]1ccc(C(N)=O)cc1	-5.2	19.0	3.9	/	1.5	-4.7	/	/
COc1ccc(C(C)(C)C)cc1NC(=O)c1cncc(Br)c1	15.7*	8.5	-10.3	-14.3	-2.7	4.8	0.7	-1.3
c1ccc(-n2c(SCc3cccc4ccccc34)nnc2-c2ccncc2)cc1	0.2	/	/	/	/	-7.0	/	/
COC(=O)[C@]12C[C@H](CC(=O)N3CCOCC3)C(=O)N(Cc3cccc4ccccc34)C1=C[C@H](C(C)(C)C)O[C@@H]2C	7.5	/	/	/	/	4.5	/	/
COc1ccc(CNC(=O)C(OC(=O)c2ccco2)c2ccccc2F)cc1 (centres undefined)	14.2*	4.4	-1.5	22.9	0.4	-3.0	4.7	5.3
O=C(NCCCc1ccccc1)C1CCN(c2nc(-c3ccc(Br)cc3)cs2)CC1	-2.2	/	/	/	/	-6.3	/	/
